From ChEMBL document CHEMBL1781951, “Theonellasterols and conicasterols from Theonella swinhoei. Novel marine natural ligands for human nuclear receptors” (J Med Chem, 2011)
Activity calls are given as the source filed them. The rule behind the calls is not given here.

Legend:
[1] = biological target: T1, Bile acid receptor (Homo sapiens) (UniProt Q96RI1); experiment: Partial agonist activity at human FXR expressed in human HepG2 cells assessed as induction of transactivation at 10 uM after 18 hrs by luciferase reporter gene assay; assay type: functional, cell-based
T1 sequence (whole entry): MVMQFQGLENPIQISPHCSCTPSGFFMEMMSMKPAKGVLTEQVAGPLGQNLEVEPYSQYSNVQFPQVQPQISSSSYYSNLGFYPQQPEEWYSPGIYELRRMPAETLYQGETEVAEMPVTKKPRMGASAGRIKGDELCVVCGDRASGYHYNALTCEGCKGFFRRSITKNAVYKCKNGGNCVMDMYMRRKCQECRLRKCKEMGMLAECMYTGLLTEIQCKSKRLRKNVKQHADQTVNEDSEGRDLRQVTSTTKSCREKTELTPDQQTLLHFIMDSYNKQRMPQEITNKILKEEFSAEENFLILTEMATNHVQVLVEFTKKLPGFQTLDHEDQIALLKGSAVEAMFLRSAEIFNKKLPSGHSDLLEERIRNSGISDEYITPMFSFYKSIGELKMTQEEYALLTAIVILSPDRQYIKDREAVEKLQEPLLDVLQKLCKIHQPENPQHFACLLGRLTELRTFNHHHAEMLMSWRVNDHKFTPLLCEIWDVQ
Method in brief: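 HepG2 cells (5 × 10^5 cells/well) were transiently transfected using Fugene HD with pSG5-FXR, pSG5-RXR, pCMV-β-gal and a p(hsp27)-TK-LUC reporter carrying the hsp27 IR1 FXR response element. At 48 h post-transfection, cells were stimulated 18 h with test agent at 10 μM; 10 μM CDCA served as reference. Luciferase was normalized to β-gal; P < 0.05 vs untreated, n = 4.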

[2] = biological target: T1, Bile acid receptor (Homo sapiens); experiment: Agonist activity at human FXR expressed in human HepG2 cells assessed as induction of OSTalpha mRNA expression at 50 uM by quantitative RT-PCR analysis; assay type: functional, cell-based
Method in brief: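 HepG2 cells were primed with 10 μM CDCA alone or with 50 μM test agent. cDNA (50 ng template) was amplified by SYBR Green qPCR with 0.2 μM of each primer over 40 cycles (95/55/72 °C) in triplicate. Expression was normalized to GAPDH and reported as 2^ΔΔCT relative to untreated cells.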

[3] = biological target: T1, Bile acid receptor (Homo sapiens); experiment: Antagonist activity at human FXR expressed in HepG2 cells assessed as inhibition of CDCA-induced transactivation at 50 uM after 18 hrs by luciferase reporter gene assay

Row | Activity [1] | Activity [2] | inhibition [3] | SMILES
1 | Active | Active | Active | C=C1[C@@H](O)CC[C@]2(C)C3=C(CC[C@@H]12)[C@]1(O)[C@@H](O)C[C@H]([C@H](C)CC[C@H](CC)C(C)C)[C@@]1(C)C[C@@H]3O
2 | inactive |  | inactive | C=C1[C@@H](O)CC[C@@]2(C)[C@H]1CCC1=C3[C@H](O)C[C@H]([C@H](C)CC[C@H](CC)C(C)C)[C@@]3(C)CC[C@@]12OC
3 | inactive |  | Active | C=C1[C@@H](O)CC[C@]2(C)C3=C(CC[C@@H]12)[C@@H]1C(=O)C[C@H]([C@H](C)CC[C@H](CC)C(C)C)[C@@]1(C)CC3
4 | inactive |  | Active | C=C1[C@@H](O)CC[C@@]2(C)[C@H]1CCC1=C3[C@H](O)C[C@H]([C@H](C)CC[C@@H](C)C(C)C)[C@@]3(C)CC[C@@]12O
5 | inactive |  | inactive | C=C1[C@@H](O)CC[C@]2(C)C3=C(CC[C@@H]12)[C@]1(O)[C@@H](O)C[C@H]([C@H](C)CC[C@H](CC)C(C)C)[C@@]1(C)C[C@H]3O
6 | inactive |  | Active | C=C1[C@@H](O)CC[C@@]2(C)[C@H]1CCC1=C3[C@H](O)C[C@H]([C@H](C)CC[C@H](CC)C(C)C)[C@@]3(C)CC[C@@]12O
7 | inactive |  | Active | C=C1[C@@H](O)CC[C@]2(C)C3=CC[C@@]4(C)C(=CC[C@@H]4[C@H](C)CC[C@@H](C)C(C)C)C3=CC[C@@H]12
8 | inactive |  | Active | C=C1[C@@H](O)CC[C@]2(C)C3=CC[C@@]4(C)C(=CC[C@@H]4[C@H](C)CC[C@H](CC)C(C)C)C3=CC[C@@H]12
9 | inactive |  | Active | C=C1[C@@H](O)CC[C@@]2(C)[C@H]1C[C@@H](O)C1=C3[C@H](O)C[C@H]([C@H](C)CC[C@H](CC)C(C)C)[C@@]3(C)CC[C@@H]12
